Data taken from ChEMBL document CHEMBL3120097, “HCV NS5A replication complex inhibitors. Part 4. Optimization for genotype 1a replicon inhibitory activity” (J Med Chem, 2014).

Columns and labels:
Hepatitis C virus [1] = assay: Antiviral activity against HCV genotype 1b infected in human HuH7 cells after 72 hrs by FRET assay; type: functional, organism-based, Hepacivirus hominis; conditions: Huh-7, 72 h
In short: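 Replicon cells seeded 10K/well, attached overnight; compounds added with 0.5% v/v DMSO vehicle controls, typically 72 h. Alamar blue read first, then cells PBS-rinsed and lysed with reagent holding 150 mM NaCl and 20 μM final EDANS/DABCYL NS3 protease peptide; kinetic fluorescence 340/490 nm. EC₅₀ = concentration halving background-subtracted FRET signal versus DMSO wells.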

[2] = Cytotoxicity against bovine MDBK cells after 3 days by CellTitre-Blue assay; type: cell-based, Bos taurus; conditions: cattle
[3] = system: Bovine viral diarrhea virus 1; assay: Antiviral activity against BVDV infected in bovine MDBK cells after 72 hrs by luciferase reporter gene assay; type: functional, organism-based; conditions: Bovine viral diarrhea virus isolates and strains
Hepatitis C virus [4] = assay: Antiviral activity against HCV genotype 1a H77c infected in human HuH7 cells after 5 days by ELISA; type: functional, organism-based, Hepacivirus hominis; conditions: Huh-7, 120 h
In short: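 Genotype 1a (H77c) replicon cells, 1.5 × 10⁴/well in DMEM + 10% FBS, attached overnight at 37 °C; serially diluted compounds (in FBS-free DMEM) added, 5 days at 37 °C. Cells dried overnight at 37 °C to fix, Triton-permeabilized, casein-blocked; NS5A antiserum then HRP secondary, chemiluminescent read. Inhibition relative to untreated wells; background set with 500 nM NS3 inhibitor.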

Hepatitis C virus [5] = assay: Antiviral activity against HCV genotype 1a H77c infected in human HuH7 cells after 3 days by luciferase reporter gene assay; type: functional, organism-based, Hepacivirus hominis; conditions: Huh-7, 72 h
In short: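 Titrated compounds in 384-well plates seeded with replicon cells, 2.4 × 10³/well in DMEM with 4% FCS, final DMSO 0.5% v/v; 3 days at 37 °C. Renilla luciferase read with EnduRen substrate at […] final after ≥1 h at 37 °C; EC₅₀ from four-parameter logistic fit.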

Hepatitis C virus [6] = assay: Antiviral activity against HCV genotype 2a JFH; type: functional, organism-based, Hepacivirus hominis; conditions: subtype 2a JFH
[7] = Cytotoxicity against human Huh7.5 cells; type: cell-based, Huh-7
Hepatitis C virus [8] = assay: Antiviral activity against HCV genotype 4a; type: functional, organism-based, Hepacivirus hominis

SMILES	EC50 (Hepatitis C virus [1]) [nM]	CC50 at 72 h [2] [nM]	EC50 [3] [nM]	EC50 (Hepatitis C virus [4]) [nM]	EC50 (Hepatitis C virus [5]) [nM]	EC50 (Hepatitis C virus [6]) [nM]	CC50 [7] [nM]	EC50 (Hepatitis C virus [8]) [nM]
O=C(Nc1ccc(/C=C/c2ccc(NC(=O)[C@@H]3CCCN3C(=O)c3nccc4ccc(Cl)cc34)cc2)cc1)[C@@H]1CCCN1C(=O)c1nccc2ccc(Cl)cc12	36	> 10000	> 10000	> 10000	–	–	–	–
COc1ccc2ccc(C(=O)N3CCC[C@H]3C(=O)Nc3ccc(/C=C/c4ccc(NC(=O)[C@@H]5CCCN5C(=O)c5ccc6ccc(OC)cc6n5)cc4)cc3)nc2c1	62	> 10000	> 10000	126	–	–	–	–
O=C(Nc1ccc(/C=C/c2ccc(NC(=O)[C@@H]3CCCN3C(=O)c3nccc4c(F)cccc34)cc2)cc1)[C@@H]1CCCN1C(=O)c1nccc2c(F)cccc12	42	> 10000	7900	236	–	–	–	–
CCc1ccccc1C(=O)N1CCC[C@H]1C(=O)Nc1ccc(/C=C/c2ccc(NC(=O)[C@@H]3CCCN3C(=O)c3ccccc3CC)cc2)cc1	–	> 10000	4700	–	–	–	–	–
O=C(Nc1ccc(/C=C/c2ccc(NC(=O)[C@@H]3CCCN3C(=O)c3ccc4ccccc4n3)cc2)cc1)[C@@H]1CCCN1C(=O)c1ccc2ccccc2n1	200	> 10000	> 5000	590	–	–	–	–
O=C(Nc1ccc(/C=C/c2ccc(NC(=O)[C@@H]3CCCN3C(=O)c3ncc(Cl)c4ccccc34)cc2)cc1)[C@@H]1CCCN1C(=O)c1ncc(Cl)c2ccccc12	69	> 10000	> 10000	282	–	–	–	–
CCc1cccnc1C(=O)N1CCC[C@H]1C(=O)Nc1ccc(/C=C/c2ccc(NC(=O)[C@@H]3CCCN3C(=O)c3ncccc3CC)cc2)cc1	46	> 10000	3100	720	–	–	–	–
O=C(Nc1ccc(/C=C/c2ccc(NC(=O)[C@@H]3CCCN3C(=O)c3ccccc3)cc2)cc1)[C@@H]1CCCN1C(=O)c1ccccc1	100	> 10000	> 5000	–	6300	–	–	–
COc1cccc2c(C(=O)N3CCC[C@H]3C(=O)Nc3ccc(-c4cnc(-c5ccc(NC(=O)[C@@H]6CCCN6C(=O)c6nc(Cl)cc7c(OC)cccc67)cc5)o4)cc3)nc(Cl)cc12	34	> 10000	> 10000	–	52	–	–	–
O=C(Nc1ccc(/C=C/c2ccc(NC(=O)[C@@H]3CCCN3C(=O)c3nc(F)cc4ccccc34)cc2)cc1)[C@@H]1CCCN1C(=O)c1nc(F)cc2ccccc12	27	> 10000	> 10000	70	–	–	–	–
C=Cc1ccccc1C(=O)N1CCC[C@H]1C(=O)Nc1ccc(/C=C/c2ccc(NC(=O)[C@@H]3CCCN3C(=O)c3ccccc3C=C)cc2)cc1	1200	> 10000	> 5000	1100	–	–	–	–
COc1cccc2c(C(=O)N3CCC[C@H]3C(=O)Nc3ccc(/C=C/c4ccc(NC(=O)[C@@H]5CCCN5C(=O)c5nc(Cl)cc6c(OC)cccc56)cc4)cc3)nc(Cl)cc12	7	> 10000	> 10000	37	–	2.2	> 10000	> 1000
O=C(Nc1ccc(/C=C/c2ccc(NC(=O)[C@@H]3CCCN3C(=O)c3nccc4cc(Cl)ccc34)cc2)cc1)[C@@H]1CCCN1C(=O)c1nccc2cc(Cl)ccc12	110	> 10000	2100	761	–	–	–	–
Cc1cc2ccccc2c(C(=O)N2CCC[C@H]2C(=O)Nc2ccc(/C=C/c3ccc(NC(=O)[C@@H]4CCCN4C(=O)c4nc(C)cc5ccccc45)cc3)cc2)n1	6	> 10000	> 10000	329	–	–	–	–
O=C(Nc1ccc(/C=C/c2ccc(NC(=O)[C@@H]3CCCN3C(=O)c3nccc4ccccc34)cc2)cc1)[C@@H]1CCCN1C(=O)c1nccc2ccccc12	–	> 10000	6400	390	–	–	–	–
O=C(Nc1ccc(/C=C/c2ccc(NC(=O)[C@@H]3CCCN3C(=O)c3ncnc4ccccc34)cc2)cc1)[C@@H]1CCCN1C(=O)c1ncnc2ccccc12	2300	> 10000	> 5000	910	–	–	–	–
O=C(Nc1ccc(C#Cc2ccc(NC(=O)[C@@H]3CCCN3C(=O)Cc3ccccc3)cc2)cc1)[C@@H]1CCCN1C(=O)Cc1ccccc1	–	> 10000	> 10000	–	> 10000	–	–	–
O=C(Nc1ccc(-c2cnc(-c3ccc(NC(=O)[C@@H]4CCCN4C(=O)Cc4ccccc4)cc3)o2)cc1)[C@@H]1CCCN1C(=O)Cc1ccccc1	–	3300	> 10000	–	1510	–	–	–
